Results from ChEMBL document CHEMBL5154945, “Discovery and Optimization of Pyrrolopyrimidine Derivatives as Selective Disruptors of the Perinucleolar Compartment, a Marker of Tumor Progression toward Metastasis” (J Med Chem, 2022).
Calls of active or inactive are those of the source. The calls are words filed in the database; no cut-off is given here.

Columns and labels:
PC-3M [1] = test: Anticancer activity in human PC-3M cells expressing PTB/GFP fusion protein assessed as perinucleolar compartment disassembly and measured after 24 hrs by Hoechst 33342 staining based microscopic method; type: functional, cell-based; settings: read-out: IC50
Procedure, shortened: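 Imaged by high-content microscopy. Nuclei with PNC spots ≥3 and >0 scored positive. PNC prevalence % = PNC-positive nuclei/total nuclei ×100, normalized to DMSO (0% activity) and 0% PNC (−100%). IC50 from concentration-response.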

in vitro = settings: human, PC-3M cells expressing PTB/GFP fusion protein
[2] = Cytotoxicity against human PC-3M cells expressing PTB/GFP fusion protein assessed as reduction in ATP level and measured after 24 to 48 hrs by ATPlite luminescence assay; type: toxicity, cell-based
[3] = Microsomal stability in CD1 mouse liver microsomes assessed as half life measured upto 60 mins in presence of NADPH by LC-MS analysis; settings: mouse, microsomes, 1 h
[4] = Permeability of the compound at pH 7.4 incubated for 30 mins by UV plate reader based PAMPA assay; settings: pampa, pH 7.4, 0.5 h
PC-3M [5] = test: Antiproliferative activity against human PC-3M cells expressing PTB/GFP fusion protein assessed as cell growth inhibition and measured every four hrs for 130 hrs by IncuCyte zoom live cell analysis; type: functional, cell-based
Procedure, shortened: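 PC3M-PTB1-GFP cells in DMEM/10% FBS, seeded at 1.25×10^4 cells/ml and left overnight at 37 °C, 5% CO2. Compound added to give 11 final concentrations, 10 nM to 20 μM. Brightfield images taken every 4 h for about 130 h; percent confluence measured.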

| SMILES | IC50 (PC-3M [1]) [nM] | selectivity ratio (in vitro) | IC50 [2] [nM] | t1/2 [3] [min] | permeability [4] | Activity (PC-3M [5]) |
| --- | --- | --- | --- | --- | --- | --- |
| CC[C@@]1(O)C(=O)OCc2c1cc1n(c2=O)Cc2cc3ccccc3nc2-1 [CAMPTOTHECIN] | 190 | 2.5 | 480 |  |  |  |
| N=c1c2c(-c3ccccc3)cn(Cc3ccccc3)c2ncn1C1CCOCC1 | > 20000 |  |  | 5.2 | 1729 10^-6 cm/s | Active |
